Columns and labels:
Conditions in all cases: stereoisomer not certain
OR10H4 (Homo sapiens) = target: T1, OR10H4 (Homo sapiens) (UniProt Q8NGA5)
T1 sequence (whole entry): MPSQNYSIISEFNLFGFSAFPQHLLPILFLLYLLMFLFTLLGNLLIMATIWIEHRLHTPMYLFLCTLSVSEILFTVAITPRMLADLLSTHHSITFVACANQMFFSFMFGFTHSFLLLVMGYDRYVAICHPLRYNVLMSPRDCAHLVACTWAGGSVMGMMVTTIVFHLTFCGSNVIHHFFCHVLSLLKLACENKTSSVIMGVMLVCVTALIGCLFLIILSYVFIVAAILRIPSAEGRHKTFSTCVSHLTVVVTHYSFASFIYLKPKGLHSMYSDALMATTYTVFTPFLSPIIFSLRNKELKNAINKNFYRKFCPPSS
Outline: (§1)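 Each receptor–molecule pair is labelled responsive or non-responsive (inactive) according to whether the original authors judged the measured signal statistically different from baseline. The data were taken from the main text and supplementary material of published papers and checked for typos and inconsistencies. Assay methods differed by source, with transient luciferase assays in mammalian cell lines being common.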

OR10H5 (Homo sapiens) = target: T2, OR10H5 (Homo sapiens) (UniProt Q8NGA6)
T2 sequence (whole entry): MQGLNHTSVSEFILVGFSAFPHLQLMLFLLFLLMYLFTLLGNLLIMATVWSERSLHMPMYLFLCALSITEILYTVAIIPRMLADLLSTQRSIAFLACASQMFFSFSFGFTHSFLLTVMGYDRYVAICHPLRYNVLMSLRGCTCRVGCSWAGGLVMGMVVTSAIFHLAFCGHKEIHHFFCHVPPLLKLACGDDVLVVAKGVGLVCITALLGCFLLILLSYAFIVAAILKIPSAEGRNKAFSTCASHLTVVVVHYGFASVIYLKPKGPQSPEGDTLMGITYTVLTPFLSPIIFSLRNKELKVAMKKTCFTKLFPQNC
Outline: as §1

OR10J1 (Homo sapiens) = target: T3, OR10J1 (Homo sapiens) (UniProt P30954)
T3 sequence (whole entry): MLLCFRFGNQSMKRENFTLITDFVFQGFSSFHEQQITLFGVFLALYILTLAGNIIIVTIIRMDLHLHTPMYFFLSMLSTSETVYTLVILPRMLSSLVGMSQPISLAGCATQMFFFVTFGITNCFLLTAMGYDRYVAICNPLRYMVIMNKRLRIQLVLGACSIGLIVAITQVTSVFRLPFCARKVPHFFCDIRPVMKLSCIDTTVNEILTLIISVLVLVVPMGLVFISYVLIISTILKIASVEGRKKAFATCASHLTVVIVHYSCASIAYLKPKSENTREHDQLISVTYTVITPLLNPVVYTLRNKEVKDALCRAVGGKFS
Outline: as §1

OR10J3 (Homo sapiens) = target: T4, OR10J3 (Homo sapiens) (UniProt Q5JRS4)
T4 sequence (whole entry): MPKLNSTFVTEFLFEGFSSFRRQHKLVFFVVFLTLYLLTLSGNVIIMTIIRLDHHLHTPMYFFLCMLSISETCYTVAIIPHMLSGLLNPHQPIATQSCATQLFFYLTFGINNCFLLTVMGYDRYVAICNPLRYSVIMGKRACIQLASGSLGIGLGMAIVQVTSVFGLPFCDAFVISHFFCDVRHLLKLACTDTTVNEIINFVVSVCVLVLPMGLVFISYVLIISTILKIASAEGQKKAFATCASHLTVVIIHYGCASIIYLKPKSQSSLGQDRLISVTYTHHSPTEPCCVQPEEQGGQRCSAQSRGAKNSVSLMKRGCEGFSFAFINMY
Outline: as §1

OR10J5 (Homo sapiens) = target: T5, OR10J5 (Homo sapiens) (UniProt Q8NHC4)
T5 sequence (whole entry): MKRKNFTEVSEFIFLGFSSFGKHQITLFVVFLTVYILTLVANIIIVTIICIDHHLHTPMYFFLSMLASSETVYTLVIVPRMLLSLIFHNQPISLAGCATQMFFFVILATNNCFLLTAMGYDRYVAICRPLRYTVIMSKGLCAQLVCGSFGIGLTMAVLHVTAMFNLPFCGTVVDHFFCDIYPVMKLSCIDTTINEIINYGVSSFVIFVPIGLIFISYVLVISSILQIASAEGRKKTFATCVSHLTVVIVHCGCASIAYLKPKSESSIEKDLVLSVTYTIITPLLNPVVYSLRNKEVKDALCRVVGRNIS
Outline: as §1

OR10K1 (Homo sapiens) = target: T6, OR10K1 (Homo sapiens) (UniProt Q8NGX5)
T6 sequence (whole entry): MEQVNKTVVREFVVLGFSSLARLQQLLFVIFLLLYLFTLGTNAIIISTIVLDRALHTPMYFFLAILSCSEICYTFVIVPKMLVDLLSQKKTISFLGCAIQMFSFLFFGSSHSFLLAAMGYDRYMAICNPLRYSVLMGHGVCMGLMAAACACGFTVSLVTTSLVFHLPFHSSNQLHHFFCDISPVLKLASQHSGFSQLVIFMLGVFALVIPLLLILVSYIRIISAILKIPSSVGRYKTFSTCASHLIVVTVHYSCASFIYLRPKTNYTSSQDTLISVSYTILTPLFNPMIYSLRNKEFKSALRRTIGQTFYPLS
Outline: as §1

OR10P1 (Homo sapiens) = target: T7, OR10P1 (Homo sapiens) (UniProt Q8NGE3)
T7 sequence (whole entry): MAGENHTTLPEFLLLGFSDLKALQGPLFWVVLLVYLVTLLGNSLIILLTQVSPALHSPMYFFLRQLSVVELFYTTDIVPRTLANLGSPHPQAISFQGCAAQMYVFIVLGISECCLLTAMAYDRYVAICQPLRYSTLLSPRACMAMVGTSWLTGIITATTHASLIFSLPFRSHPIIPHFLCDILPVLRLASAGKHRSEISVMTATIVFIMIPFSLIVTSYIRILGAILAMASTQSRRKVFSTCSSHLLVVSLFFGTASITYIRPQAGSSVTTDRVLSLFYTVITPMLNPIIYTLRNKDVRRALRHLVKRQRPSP
Outline: as §1

OR10Q1 (Homo sapiens) = target: T8, OR10Q1 (Homo sapiens) (UniProt Q8NGQ4)
T8 sequence (whole entry): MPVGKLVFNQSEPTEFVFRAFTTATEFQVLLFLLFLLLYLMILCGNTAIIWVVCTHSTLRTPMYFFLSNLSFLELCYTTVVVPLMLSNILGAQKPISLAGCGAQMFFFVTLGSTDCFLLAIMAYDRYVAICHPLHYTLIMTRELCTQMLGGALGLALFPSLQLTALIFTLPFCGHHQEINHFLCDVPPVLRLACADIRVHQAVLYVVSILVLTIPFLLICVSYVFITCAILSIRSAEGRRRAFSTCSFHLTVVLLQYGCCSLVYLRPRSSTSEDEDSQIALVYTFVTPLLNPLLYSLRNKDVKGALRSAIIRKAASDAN
Outline: as §1

OR10R2 (Homo sapiens) = target: T9, OR10R2 (Homo sapiens) (UniProt Q8NGX6)
T9 sequence (whole entry): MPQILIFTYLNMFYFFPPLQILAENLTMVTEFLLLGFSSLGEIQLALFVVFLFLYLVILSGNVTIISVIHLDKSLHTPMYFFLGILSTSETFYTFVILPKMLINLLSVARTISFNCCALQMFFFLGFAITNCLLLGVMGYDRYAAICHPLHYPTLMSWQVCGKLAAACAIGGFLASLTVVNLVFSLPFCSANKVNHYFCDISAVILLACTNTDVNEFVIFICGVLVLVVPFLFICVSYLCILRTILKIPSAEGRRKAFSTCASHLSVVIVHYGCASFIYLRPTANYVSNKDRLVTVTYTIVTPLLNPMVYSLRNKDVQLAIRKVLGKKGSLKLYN
Outline: as §1

OR10S1 (Homo sapiens) = target: T10, OR10S1 (Homo sapiens) (UniProt Q8NGN2)
T10 sequence (whole entry): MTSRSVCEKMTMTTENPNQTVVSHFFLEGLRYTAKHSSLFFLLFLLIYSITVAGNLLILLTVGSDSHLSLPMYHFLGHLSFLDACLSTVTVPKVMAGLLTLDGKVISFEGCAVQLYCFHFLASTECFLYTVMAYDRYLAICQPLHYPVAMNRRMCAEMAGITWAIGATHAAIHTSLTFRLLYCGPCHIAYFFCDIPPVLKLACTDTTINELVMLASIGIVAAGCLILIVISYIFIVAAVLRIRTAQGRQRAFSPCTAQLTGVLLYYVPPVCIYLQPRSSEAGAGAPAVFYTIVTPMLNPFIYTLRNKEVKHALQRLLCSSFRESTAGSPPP
Outline: as §1

OR10T2 (Homo sapiens) = target: T11, OR10T2 (Homo sapiens) (UniProt Q8NGX3)
T11 sequence (whole entry): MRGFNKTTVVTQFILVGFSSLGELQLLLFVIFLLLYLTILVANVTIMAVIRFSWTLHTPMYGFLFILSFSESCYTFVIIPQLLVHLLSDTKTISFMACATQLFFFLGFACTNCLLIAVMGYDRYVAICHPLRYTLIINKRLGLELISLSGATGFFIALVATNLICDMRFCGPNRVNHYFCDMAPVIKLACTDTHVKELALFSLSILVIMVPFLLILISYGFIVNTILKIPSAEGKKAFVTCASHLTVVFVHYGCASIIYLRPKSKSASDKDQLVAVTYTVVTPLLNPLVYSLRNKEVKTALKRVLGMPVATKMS
Outline: as §1

OR10V1 (Homo sapiens) = target: T12, OR10V1 (Homo sapiens) (UniProt Q8NGI7)
T12 sequence (whole entry): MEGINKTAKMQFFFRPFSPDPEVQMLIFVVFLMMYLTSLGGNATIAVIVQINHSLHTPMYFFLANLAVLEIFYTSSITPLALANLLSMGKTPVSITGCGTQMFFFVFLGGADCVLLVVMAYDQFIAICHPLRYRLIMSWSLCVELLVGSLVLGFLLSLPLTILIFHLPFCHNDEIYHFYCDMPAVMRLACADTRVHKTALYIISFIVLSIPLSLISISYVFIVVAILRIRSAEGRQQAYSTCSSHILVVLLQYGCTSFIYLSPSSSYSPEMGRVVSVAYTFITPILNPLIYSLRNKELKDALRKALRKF
Outline: as §1

OR10W1 (Homo sapiens) = target: T13, OR10W1 (Homo sapiens) (UniProt Q8NGF6)
T13 sequence (whole entry): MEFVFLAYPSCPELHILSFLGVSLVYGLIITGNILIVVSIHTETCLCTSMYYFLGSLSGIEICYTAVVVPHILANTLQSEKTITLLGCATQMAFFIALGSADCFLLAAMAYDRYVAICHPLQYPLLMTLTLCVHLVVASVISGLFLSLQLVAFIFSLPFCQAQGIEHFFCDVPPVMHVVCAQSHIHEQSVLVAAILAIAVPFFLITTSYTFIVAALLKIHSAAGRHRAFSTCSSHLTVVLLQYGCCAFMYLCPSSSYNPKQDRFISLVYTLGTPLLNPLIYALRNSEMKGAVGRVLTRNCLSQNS
Outline: as §1

OR10X1 (Homo sapiens) = target: T14, OR10X1 (Homo sapiens) (UniProt Q8NGY0)
T14 sequence (whole entry): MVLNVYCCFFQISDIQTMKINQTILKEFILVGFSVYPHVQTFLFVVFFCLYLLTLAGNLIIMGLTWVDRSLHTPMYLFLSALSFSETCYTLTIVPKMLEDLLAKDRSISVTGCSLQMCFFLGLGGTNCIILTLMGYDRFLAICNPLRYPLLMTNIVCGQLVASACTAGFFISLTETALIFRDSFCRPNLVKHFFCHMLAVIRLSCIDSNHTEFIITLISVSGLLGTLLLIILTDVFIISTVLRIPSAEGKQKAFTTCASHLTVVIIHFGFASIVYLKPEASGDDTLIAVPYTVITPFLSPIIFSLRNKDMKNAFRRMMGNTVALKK
Outline: as §1

OR10Z1 (Homo sapiens) = target: T15, OR10Z1 (Homo sapiens) (UniProt Q8NGY1)
T15 sequence (whole entry): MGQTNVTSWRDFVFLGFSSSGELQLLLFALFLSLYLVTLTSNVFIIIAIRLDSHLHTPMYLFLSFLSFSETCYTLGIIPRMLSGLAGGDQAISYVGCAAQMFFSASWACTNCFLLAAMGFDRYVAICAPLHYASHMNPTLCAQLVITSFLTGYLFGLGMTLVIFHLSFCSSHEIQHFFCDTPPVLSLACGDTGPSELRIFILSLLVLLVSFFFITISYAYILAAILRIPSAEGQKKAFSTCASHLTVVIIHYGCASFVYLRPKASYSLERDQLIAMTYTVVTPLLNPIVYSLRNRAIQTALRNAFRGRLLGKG
Outline: as §1

OR11A1 (Homo sapiens) = target: T16, OR11A1 (Homo sapiens) (UniProt Q9GZK7)
T16 sequence (whole entry): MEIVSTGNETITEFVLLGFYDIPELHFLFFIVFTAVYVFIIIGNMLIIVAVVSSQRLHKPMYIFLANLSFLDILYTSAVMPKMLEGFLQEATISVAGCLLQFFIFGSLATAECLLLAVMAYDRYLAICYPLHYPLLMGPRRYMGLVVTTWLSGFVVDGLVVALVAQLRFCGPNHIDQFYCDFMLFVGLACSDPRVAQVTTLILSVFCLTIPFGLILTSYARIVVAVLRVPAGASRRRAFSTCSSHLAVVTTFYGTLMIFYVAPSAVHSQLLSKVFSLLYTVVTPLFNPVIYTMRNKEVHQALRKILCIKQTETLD
Outline: as §1

OR11G2 (Homo sapiens) = target: T17, OR11G2 (Homo sapiens) (UniProt Q8NGC1)
T17 sequence (whole entry): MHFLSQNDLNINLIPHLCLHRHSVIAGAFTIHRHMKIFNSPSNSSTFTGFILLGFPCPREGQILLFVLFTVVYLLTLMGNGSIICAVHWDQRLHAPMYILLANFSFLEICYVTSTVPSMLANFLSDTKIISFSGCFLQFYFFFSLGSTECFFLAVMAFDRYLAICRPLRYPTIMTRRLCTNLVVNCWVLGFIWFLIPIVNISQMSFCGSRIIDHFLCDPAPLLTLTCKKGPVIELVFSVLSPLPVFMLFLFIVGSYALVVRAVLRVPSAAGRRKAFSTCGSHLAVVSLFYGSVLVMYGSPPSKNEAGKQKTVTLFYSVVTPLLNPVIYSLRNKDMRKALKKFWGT
Outline: as §1

OR11H1 (Homo sapiens) = target: T18, OR11H1 (Homo sapiens) (UniProt Q8NG94)
T18 sequence (whole entry): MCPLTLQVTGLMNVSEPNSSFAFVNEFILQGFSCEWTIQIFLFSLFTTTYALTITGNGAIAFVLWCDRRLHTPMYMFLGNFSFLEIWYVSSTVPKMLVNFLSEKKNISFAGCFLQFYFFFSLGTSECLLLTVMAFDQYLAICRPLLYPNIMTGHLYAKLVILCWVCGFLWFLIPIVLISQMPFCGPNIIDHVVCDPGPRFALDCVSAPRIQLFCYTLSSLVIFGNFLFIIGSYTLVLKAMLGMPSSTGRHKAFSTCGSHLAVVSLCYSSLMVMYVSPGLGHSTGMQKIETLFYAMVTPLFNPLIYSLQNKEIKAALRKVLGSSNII
Outline: as §1

Measured: odorant receptor agonist call;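 also: active if original authors judged signal statistically different from baseline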

CC1=NC(C)C(C)S1 (centres undefined)
inactive: all assays above

CCCCCCCCCS
inactive: OR10J5 (Homo sapiens)
